Assay outcomes (PubChem BioAssay)
The list is not random: actives were taken first. Their share in the collection is about 5.8%.
Pf Dd2 inh: P. falciparum Dd2 growth inhibitors, primary screen, SYBR Green fluorescence, single dose replicates; 72 h; hits give low values; 2.3% of 94,000 active; AID 1159554, 2015; activity change, % at 10 µM; in the data active = activity change below about -80%; inconclusive = no clear call, values can overlap the other calls
KDM4C inh: inhibitors of GASC-1 (KDM4C) histone demethylase, primary screen, biochemical, single concentration HTS; inhibition, % at 12.5 µM; AID 720574, 2013; Lysine-specific demethylase 4C (Homo sapiens), Q9H3R0; 0.15% of 96,000 active; GST-KDM4C 2-372, H3K9me3 peptide, LANCE TR-FRET;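 active = mean replicate inhibition above about 25%, with at least 55% of replicates also reaching it, limit read from the data, passing the limit was not always enough; inconclusive = only one of those two conditions met; inactive = neither condition met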
Target sequence (Q9H3R0 2-372 limits assumed): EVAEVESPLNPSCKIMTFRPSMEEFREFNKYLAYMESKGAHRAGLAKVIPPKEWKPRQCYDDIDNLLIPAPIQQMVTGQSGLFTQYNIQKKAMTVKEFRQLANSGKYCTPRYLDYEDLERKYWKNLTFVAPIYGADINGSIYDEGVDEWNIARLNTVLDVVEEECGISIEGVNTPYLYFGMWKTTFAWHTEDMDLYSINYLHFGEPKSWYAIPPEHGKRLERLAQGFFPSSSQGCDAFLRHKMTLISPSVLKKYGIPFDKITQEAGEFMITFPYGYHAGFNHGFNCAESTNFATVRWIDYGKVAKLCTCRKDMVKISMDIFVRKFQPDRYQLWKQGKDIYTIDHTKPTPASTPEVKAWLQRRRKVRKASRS
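Material: GST-tagged GASC-1 (JMJD2C) catalytic fragment, aa 2-372 / Quantity: enzyme final amount 10 nM / Medium: HEPES buffer, pH 7.5, plus ascorbate / Doses: one test concentration per compound / Incubation: 30 min reaction, 60 min detection, RT / Measured by: LANCE TR-FRET / Read-out: inhibition from TR-FRET ratio decrease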
IDH1 R132H inh: inhibitors of IDH1 R132H reductase, primary screen, biochemical, plate reader, single point; 0.18% of 70,000 active; Isocitrate dehydrogenase [NADP] cytoplasmic (Homo sapiens), O75874; AID 624101, 2012; diaphorase/resazurin fluorescence, 60 min; inhibition, % at 10 µM; in the data active = inhibition above about 34%; inconclusive = no clear call, values can overlap the other calls; inactive = below about 11%;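 note: 0% = DMSO and 100% = no enzyme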
Target sequence (O75874 whole entry R132H): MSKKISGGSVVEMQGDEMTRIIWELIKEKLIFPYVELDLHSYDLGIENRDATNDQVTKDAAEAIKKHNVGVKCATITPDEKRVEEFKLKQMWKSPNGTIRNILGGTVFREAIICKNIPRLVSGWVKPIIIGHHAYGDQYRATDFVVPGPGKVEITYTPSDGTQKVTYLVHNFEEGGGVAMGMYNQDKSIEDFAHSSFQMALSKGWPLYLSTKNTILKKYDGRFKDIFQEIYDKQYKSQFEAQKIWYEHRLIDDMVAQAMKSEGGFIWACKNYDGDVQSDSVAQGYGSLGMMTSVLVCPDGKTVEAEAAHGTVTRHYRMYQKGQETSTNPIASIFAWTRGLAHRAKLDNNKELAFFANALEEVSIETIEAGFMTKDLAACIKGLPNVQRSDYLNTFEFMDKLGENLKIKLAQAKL
T cruzi growth-1: T. cruzi intracellular proliferation inhibitors, primary screen, cell-based, beta-gal Tulahuen parasites, NIH3T3 host, luminescence; T. cruzi beta-gal in NIH3T3, GalScreen luminescence, 90 h; inhibition, % at 8.34 µM; 5.9% of 77,000 active; AID 624255, 2012;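 active = mean inhibition above about 93%, with at least 55% of replicates each passing it, limit read from the data, passing the limit was not always enough; inconclusive = only one of those two conditions holds; inactive = neither condition holds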
T cruzi growth-2: T. cruzi intracellular proliferation inhibitors, confirmation, cell-based, NIH3T3 host, beta-gal parasite, luminescence, cherry-pick; T. cruzi beta-gal in NIH3T3, GalScreen luminescence, 90 h; inhibition, % at 8.35 µM; 72% of 5,600 active; AID 651739, 2012; shares compounds with T cruzi growth-1;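 active = mean replicate inhibition above about 95% and at least 55% of replicates individually reaching it, limit read from the data; inconclusive = only one of the two criteria is met; inactive = neither criterion is met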
T cruzi growth-3: inhibitors of intracellular T. cruzi replication, confirmation, NIH3T3 host cells, beta-gal parasites, cherry-pick, set 2; shares compounds with T cruzi growth-1; T. cruzi beta-gal in NIH3T3, GalScreen luminescence, 90 h; 21% of 5,600 active; inhibition, % at 2.09 µM;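 active = mean inhibition above about 95%, with at least 55% of replicates also reaching it, limit read from the data; inconclusive = meets just one of the two conditions; inactive = meets neither condition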;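 note: plate controls were neutral control median for no effect and positive control median for full effect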
NIH3T3 tox: cytotoxicity in mouse NIH/3T3 fibroblasts, confirmation, cytotoxicity control for T. cruzi proliferation inhibitor project, cell-based, cherry-pick, single point; shares compounds with T cruzi growth-1; NIH/3T3 viability, CellTiter-Glo ATP luminescence, 90 h; cytotoxicity (signal decrease), % at 8.35 µM; 14% of 5,600 active; AID 651742, 2012;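 active = mean signal decrease across replicates above about 35% based on untreated-well scatter, with enough replicates individually passing, limit read from the data; inconclusive = no rule stated though some were filed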;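 note: 0% = median of neutral control wells and 100% = median of positive control wells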
NIH3T3 tox 2: NIH/3T3 fibroblast cytotoxicity, confirmation, cytotoxicity control, cell-based, cherry-pick, single point, set 2; AID 651744, 2012; 56% of 5,600 active; shares compounds with T cruzi growth-1; inhibition, % at 24.9 µM; NIH/3T3 viability, CellTiter-Glo ATP luminescence, 90 h;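 active = mean loss of cell viability signal at or above a set limit, and enough replicates individually reaching it; inconclusive = meets only the mean limit or only the replicate share; inactive = meets neither condition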;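 note: 0% = median of neutral control wells and 100% = median of positive control wells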
The depositor's hits bear a star; ? = inconclusive; nt = not tested or not shown.

SMILES	Pf Dd2 inh	KDM4C inh	IDH1 R132H inh	T cruzi growth-1	T cruzi growth-2	T cruzi growth-3	NIH3T3 tox	NIH3T3 tox 2
O=C(NCCN1CCCC1)[C@H]1[C@H](CO)[C@H]2Cn3c(cccc3=O)[C@@H]1N2C(=O)c1ccccc1	nt	0.5	nt	95.9*	-7.0	-24.9	-8.8	-20.5
COCC(=O)N1CC(=O)N2[C@H](CO)[C@H](c3ccc(-c4cccnc4)cc3)[C@H]2C1	17.6	-0.3	nt	nt	nt	nt	nt	nt
C[C@H]1CCCCO[C@H](CN(C)C(=O)Cc2ccccc2)[C@@H](C)CN([C@@H](C)CO)C(=O)c2cc(NC(=O)NC3CCCCC3)ccc2O1	-34.4	-1.7	-1.6	76.0	nt	nt	nt	nt
CC(=O)N(C)C[C@@H]1Oc2cc(C#CC3CC3)ccc2S(=O)(=O)N([C@H](C)CO)C[C@H]1C	14.5	0.9	nt	10.5	nt	nt	nt	nt
COc1ccc(NC(=O)Nc2ccc3c(c2)[C@H]2C[C@H](CC(=O)NCc4ccc5c(c4)OCO5)O[C@@H](CO)[C@H]2O3)cc1	-6.2	-1.2	0.1	37.4	nt	nt	nt	nt
C[C@@H]1CN([C@H](C)CO)C(=O)c2cccc(NC(=O)Nc3ccc(F)cc3)c2O[C@H]1CN(C)Cc1ccc(Oc2ccccc2)cc1	-10.9	-0.9	nt	115.5*	100.8*	83.5	1.3	45.8*
CCCNC(=O)N1C[C@@H]2[C@H](c3ccccc31)[C@@H](CO)N2C(=O)c1ccccc1	6.8	-0.2	nt	0.7	nt	nt	nt	nt
COc1cccc(-c2ccc([C@H]3[C@H]4CN(S(=O)(=O)c5cccs5)CCCCN4[C@H]3CO)cc2)c1	9.6	-1.5	nt	75.4	nt	nt	nt	nt
C[C@@H]1CN([C@@H](C)CO)S(=O)(=O)c2ccc(Br)cc2O[C@H]1CN(C)Cc1cccc(F)c1	-25.2	1.5	nt	?	98.4*	92.5	52.8*	106.6*
C[C@@H]1CN([C@H](C)CO)S(=O)(=O)c2ccc(/C=C/c3ccccc3)cc2O[C@H]1CN(C)C(=O)Nc1cccc(F)c1	-61.0	-1.7	-0.3	123.1*	95.6*	99.4*	73.0*	102.3*
C[C@@H]1CN([C@H](C)CO)C(=O)c2cc(N(C)C)ccc2O[C@@H](C)CCCCO[C@H]1CN(C)S(C)(=O)=O	-23.9	10.1	nt	21.9	nt	nt	nt	nt
COc1ccc(S(=O)(=O)N(C)C[C@H]2Oc3ccc(NC(=O)Nc4ccccc4)cc3C(=O)N([C@@H](C)CO)C[C@@H]2C)cc1	12.6	-0.5	0.4	5.7	nt	nt	nt	nt
C[C@H](CO)N1C[C@H](C)[C@H](CN(C)CC2CC2)Oc2c(NC(=O)CCCCCC(=O)Nc3ccccc3N)cccc2C1=O	-43.6	0.2	-0.4	nt	nt	nt	nt	nt
COCC#Cc1ccc2c(c1)O[C@@H](CN(C)Cc1cncnc1)[C@H](C)CN([C@@H](C)CO)S2(=O)=O	8.3	-0.1	-0.3	106.3*	106.4*	89.2	10.0	36.1*
C[C@@H]1CCCCO[C@@H](CN(C)Cc2ccccc2)[C@H](C)CN([C@@H](C)CO)C(=O)c2cc(NS(=O)(=O)c3ccc(Cl)cc3)ccc2O1	-19.0	-0.2	nt	109.8*	101.5*	57.1	17.0	100.3*
C[C@H]1CN([C@@H](C)CO)C(=O)c2cc(/C=C/c3ccccc3)cnc2O[C@@H]1CN(C)Cc1ccccc1F	-46.7	-0.6	-0.5	111.7*	111.1*	79.4	6.7	105.2*
COc1ccc(S(=O)(=O)N(C)C[C@@H]2Oc3ccc(NC(=O)Nc4ccc(C(F)(F)F)cc4)cc3C(=O)N([C@@H](C)CO)C[C@@H]2C)cc1	-16.1	-5.0	0.8	?	101.6*	57.2	?	45.8*
COc1ccc(S(=O)(=O)Nc2ccc3c(c2)C(=O)N([C@H](C)CO)C[C@H](C)[C@@H](CN(C)Cc2ccc(Cl)c(Cl)c2)OCCCC[C@H](C)O3)cc1	-62.3	0.0	-0.7	63.3	nt	nt	nt	nt
CCC(=O)N1CCCCN2[C@@H](CO)[C@H](c3ccc(-c4cccnc4)cc3)[C@@H]2C1	36.2	-0.6	nt	100.1*	96.2*	68.2	13.5	29.0*
COCC#Cc1ccc([C@H]2[C@@H](CO)N3CCCCN(C(=O)Nc4cc(F)ccc4F)C[C@H]23)cc1	-51.7	0.9	nt	100.9*	104.0*	62.5	-0.5	89.2*
C[C@@H]1CN([C@H](C)CO)S(=O)(=O)c2ccc(-c3ccc(C#N)cc3)cc2O[C@@H]1CN(C)C(=O)Nc1cc(F)ccc1F	-45.1	1.3	-0.3	114.6*	92.0	-7.3	-3.3	77.4*
C/C=C/c1ccc2c(c1)O[C@@H](CN(C)C(=O)Nc1ccc(C(F)(F)F)cc1)[C@H](C)CN([C@H](C)CO)S2(=O)=O	-17.4	0.2	2.9	111.8*	93.9	103.2*	43.3*	54.8*
C[C@H]1CN([C@@H](C)CO)C(=O)c2c(c3ccccc3n2C)-c2ccccc2CO[C@H]1CN(C)S(=O)(=O)c1cn(C)cn1	-22.6	-0.2	-2.3	101.4*	16.4	7.2	2.0	22.3
C[C@H](CO)N1C[C@H](C)[C@@H](CN(C)C(=O)Nc2cc(F)ccc2F)Oc2cc(-c3ccc(C#N)cc3)ccc2S1(=O)=O	-58.3	-1.5	nt	117.8*	101.3*	27.9	46.2*	82.8*
Cc1ccc(S(=O)(=O)N[C@@H]2C=C[C@H](CC(=O)N3CCN(c4ccccc4)CC3)O[C@@H]2CO)cc1	-1.9	0.2	0.3	44.8	nt	nt	nt	nt
SMILES	Pf Dd2 inh	KDM4C inh	IDH1 R132H inh	T cruzi growth-1	T cruzi growth-2	T cruzi growth-3	NIH3T3 tox	NIH3T3 tox 2
C[C@@H]1CN([C@@H](C)CO)C(=O)c2cc(NC(=O)CCC(F)(F)F)ccc2O[C@@H](C)CCCCO[C@H]1CN(C)Cc1ccc(Cl)c(Cl)c1	-79.9	1.9	2.1	64.1	nt	nt	nt	nt
COc1cccc(NC(=O)N(C)C[C@@H]2Oc3cc(C#Cc4ccccc4)ccc3S(=O)(=O)N([C@H](C)CO)C[C@@H]2C)c1	-90.3*	nt	nt	86.4*	103.5*	?	31.6	21.5
C[C@@H]1CN([C@@H](C)CO)C(=O)c2cccc(NC(=O)CCCCCC(=O)Nc3ccccc3N)c2O[C@H]1CN(C)C	-62.0	1.2	0.7	nt	nt	nt	nt	nt
C[C@H]1CN([C@@H](C)CO)C(=O)CCCn2cc(nn2)CO[C@@H]1CN(C)Cc1ccc(Cl)c(Cl)c1	20.2	0.4	-1.4	-65.1	nt	nt	nt	nt
COc1cccc(S(=O)(=O)N2CCCCN3[C@@H](CO)[C@@H](c4ccc(C#CC5CC5)cc4)[C@@H]3C2)c1	-66.8	-1.2	nt	53.3	nt	nt	nt	nt
Cc1ccccc1-c1ccc2c(c1)O[C@H](CN(C)C(=O)Nc1ccccc1)[C@H](C)CN([C@H](C)CO)S2(=O)=O	-8.6	-4.3	-3.0	72.9	nt	nt	nt	nt
